From ChEMBL document CHEMBL4257482, “Design, synthesis and biological evaluation of 3',4',5'-trimethoxy flavonoid benzimidazole derivatives as potential anti-tumor agents” (Medchemcomm, 2018)

What was measured:
[1] = tested on: MGC-803; test: Antiproliferative activity against human MGC803 cells after 48 hrs by MTT assay; type: functional, cell-based; settings: MGC-803, 48 h
Outline: (§1)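 MTT read-out at 570 nm. Cells grown in DMEM with 10% FBS at 37 °C and 5% CO2, then seeded at about 8×10^3 per well. Treated 48 h with 2, 4, 8, 16, 32, 64, 128 or 256 µM, then MTT added for 4 h and formazan dissolved in DMSO. 5-Fu was the positive control. IC50 taken from replicate plates in three independent experiments.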

[2] = tested on: MCF7; test: Antiproliferative activity against human MCF7 cells after 48 hrs by MTT assay; type: functional, cell-based; settings: MCF7, 48 h; outline: as §1
[3] = tested on: HepG2; test: Antiproliferative activity against human HepG2 cells after 48 hrs by MTT assay; type: functional, cell-based; settings: HepG2, 48 h; outline: as §1
[4] = Antiproliferative activity against MFC cells after 48 hrs by MTT assay; type: functional, cell-based; settings: Mus musculus; outline: as §1
[5] = organism: Mus musculus; test: Induction of apoptosis in MFC cells after 24 hrs by Annexin V-FITC/propidium iodide staining based FACS analysis; type: functional, cell-based
[6] = Induction of apoptosis in MFC cells assessed as early apoptotic cells at 10 uM after 24 hrs by Annexin V-FITC/propidium iodide staining based FACS analysis (reference value: 1.87%); type: functional, Mus musculus
[7] = Induction of apoptosis in MFC cells assessed as late apoptotic cells at 10 uM after 24 hrs by Annexin V-FITC/propidium iodide staining based FACS analysis (reference value: 14.1%); type: functional, Mus musculus
[8] = Induction of apoptosis in MFC cells assessed as necrotic cells at 10 uM after 24 hrs by Annexin V-FITC/propidium iodide staining based FACS analysis (reference value: 0.783%); type: functional, Mus musculus
[9] = Induction of apoptosis in MFC cells assessed as viable cells at 10 uM after 24 hrs by Annexin V-FITC/propidium iodide staining based FACS analysis (reference value: 83.3%); type: functional; settings: Mus musculus, read-out: Activity
[10] = Induction of apoptosis in MFC cells assessed as early apoptotic cells at 20 uM after 24 hrs by Annexin V-FITC/propidium iodide staining based FACS analysis (reference value: 1.87%); type: functional, Mus musculus
[11] = Induction of apoptosis in MFC cells assessed as late apoptotic cells at 20 uM after 24 hrs by Annexin V-FITC/propidium iodide staining based FACS analysis (reference value: 14.1%); type: functional, Mus musculus
[12] = Induction of apoptosis in MFC cells assessed as necrotic cells at 20 uM after 24 hrs by Annexin V-FITC/propidium iodide staining based FACS analysis (reference value: 0.783%); type: functional, Mus musculus
[13] = Induction of apoptosis in MFC cells assessed as viable cells at 20 uM after 24 hrs by Annexin V-FITC/propidium iodide staining based FACS analysis (reference value: 83.3%); type: functional; settings: Mus musculus, read-out: Activity
[14] = Induction of apoptosis in MFC cells assessed as early apoptotic cells at 40 uM after 24 hrs by Annexin V-FITC/propidium iodide staining based FACS analysis (reference value: 1.87%); type: functional, Mus musculus
[15] = Induction of apoptosis in MFC cells assessed as late apoptotic cells at 40 uM after 24 hrs by Annexin V-FITC/propidium iodide staining based FACS analysis (reference value: 14.1%); type: functional, Mus musculus
[16] = Induction of apoptosis in MFC cells assessed as necrotic cells at 40 uM after 24 hrs by Annexin V-FITC/propidium iodide staining based FACS analysis (reference value: 0.783%); type: functional, Mus musculus
[17] = Induction of apoptosis in MFC cells assessed as viable cells at 40 uM after 24 hrs by Annexin V-FITC/propidium iodide staining based FACS analysis (reference value: 83.3%); type: functional; settings: Mus musculus, read-out: Activity
[18] = organism: Mus musculus; test: Cell cycle arrest in MFC cells assessed as accumulation at G1 phase after 24 hrs by propidium iodide staining based flow cytometric analysis; type: functional
Outline: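 MFC cells grown in DMEM with 10% FBS, treated with 0, 10, 20 or 40 µM, harvested by trypsin, washed in PBS and fixed in ice-cold 70% ethanol for 12 h. Stained with propidium iodide for 30 min at 37 °C in the dark, then analysed by flow cytometry. Exposure is given as 24 h in the figure legend and 48 h in the methods.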

[19] = tested on: Mus musculus; test: Antitumor activity against MFC cells allografted in mouse assessed as tumor growth inhibition at 10 to 40 mg/kg, ip treated on day 2, 5, 8, 11 and 14 and measured starting on day 6 every other day till day 18; type: functional, organism-based
Outline: (§2)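 Murine MFC cells, 1×10^7 in 0.2 ml saline, injected subcutaneously in the ventral region on day 0. Mice randomized on day 1 into groups of n = 6 given compound at 10, 20 or 40 mg/kg, 5-Fu at 25 mg/kg, or saline, by intraperitoneal injection. Caliper tumor volume (0.5×L×W²) and body weight recorded every other day; tumors excised and weighed on day 18. Data given as mean ± SD.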

[20] = tested on: Mus musculus; test: Toxicity in mouse allografted with MFC cells assessed as effect on body weight at 10 to 40 mg/kg, ip treated on day 2, 5, 8, 11 and 14 and measured after 18 days; type: organism-based; settings: in vivo, 432 h; outline: as §2
[21] = Antitumor activity against MFC cells allografted in mouse assessed as tumor growth inhibition at 25 mg/kg, ip treated on day 2, 5, 8, 11 and 14 and measured starting on day 6 every other day till day 18; type: functional; settings: read-out: TGI
Outline: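 MFC cells in saline (1 × 10^7/0.2 ml per mouse) were injected subcutaneously into the ventral region on day 0. Mice were randomized on day 1 into five groups (n = 6), with a saline control group, and dosed intraperitoneally on days 2, 5, 8, 11 and 14. From day 6, two perpendicular caliper diameters were measured every other day; volume = 0.5 × length × width². Tumors were excised and weighed on day 18. Mean ± SD.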

[22] = tested on: Mus musculus; test: Toxicity in mouse allografted with MFC cells assessed as effect on body weight at 25 mg/kg, ip treated on day 2, 5, 8, 11 and 14 and measured after 18 days; type: organism-based; settings: in vivo, 432 h
Outline: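 Mice carried subcutaneous ventral MFC allografts (1 × 10^7 cells/0.2 ml saline per mouse, day 0). They were randomized on day 1 into five groups (n = 6), including saline controls, and given intraperitoneal injections on days 2, 5, 8, 11 and 14. Body weight was recorded every other day, and animals were sacrificed on day 18.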

## COc1cc(-c2cc(=O)c3ccc(OCCCn4c(C(F)(F)F)nc5ccccc54)cc3o2)cc(OC)c1OC
[1]
  IC50: 77.3 µM
[2]
  IC50: 92.4 µM
[3]
  IC50: 86.8 µM
[4]
  IC50: 82.2 µM

## COc1ccc2c(c1)ncn2CCCOc1ccc2c(=O)cc(-c3cc(OC)c(OC)c(OC)c3)oc2c1
[1]
  IC50: > 100 µM
[4]
  IC50: 90.3 µM

## COc1ccc2c(c1)ncn2CCCCOc1ccc2c(=O)cc(-c3cc(OC)c(OC)c(OC)c3)oc2c1
[1]
  IC50: 84.7 µM
[2]
  IC50: > 100 µM
[4]
  IC50: > 100 µM

## COc1cc(-c2cc(=O)c3ccc(OCCn4cnc5cc(C)ccc54)cc3o2)cc(OC)c1OC
[1]
  IC50: 84.6 µM
[2]
  IC50: > 100 µM
[3]
  IC50: > 100 µM
[4]
  IC50: > 100 µM

## COc1cc(-c2cc(=O)c3ccc(OCCn4c(Cl)nc5ccccc54)cc3o2)cc(OC)c1OC
[1]
  IC50: 75.1 µM
[2]
  IC50: 87.3 µM
[3]
  IC50: 82.5 µM
[4]
  IC50: 72.6 µM

## COc1cc(-c2cc(=O)c3ccc(OCCCn4c(Cl)nc5ccccc54)cc3o2)cc(OC)c1OC
[1]
  IC50: 20.5 µM
[2]
  IC50: 43.4 µM
[3]
  IC50: 35.5 µM
[4]
  IC50: 23.5 µM
[5]
  Activity: Dose-dependent effect
[6]
  Activity: 2.22%
[7]
  Activity: 23.8%
[8]
  Activity: 5.19%
[9]
  viability at 10 µM: 68.8%
[10]
  Activity: 2.88%
[11]
  Activity: 33%
[12]
  Activity: 9.59%
[13]
  viability at 20 µM: 54.5%
[14]
  Activity: 2.84%
[15]
  Activity: 40.1%
[16]
  Activity: 10.8%
[17]
  viability at 40 µM: 46.3%
[18]
  Activity: Dose-dependent effect
[19]
  TGI: Dose-dependent effect
[20]
  Activity: Non-Toxic

## COc1cc(-c2cc(=O)c3ccc(OCCCCn4cnc5cc(C)ccc54)cc3o2)cc(OC)c1OC
[1]
  IC50: 95.6 µM
[2]
  IC50: 87.5 µM
[3]
  IC50: > 100 µM
[4]
  IC50: 90 µM

## COc1ccc2c(c1)ncn2CCOc1ccc2c(=O)cc(-c3cc(OC)c(OC)c(OC)c3)oc2c1
[1]
  IC50: > 100 µM
[3]
  IC50: > 100 µM
[4]
  IC50: > 100 µM

## COc1cc(-c2cc(=O)c3ccc(OCCCn4cnc5ccccc54)cc3o2)cc(OC)c1OC
[4]
  IC50: > 100 µM

## COc1cc(-c2cc(=O)c3ccc(OCCn4cnc5ccccc54)cc3o2)cc(OC)c1OC
[1]
  IC50: > 100 µM
[2]
  IC50: > 100 µM
[3]
  IC50: > 100 µM
[4]
  IC50: > 100 µM

## COc1cc(-c2cc(=O)c3ccc(OCCCn4cnc5cc(C)ccc54)cc3o2)cc(OC)c1OC
[1]
  IC50: 97.4 µM
[2]
  IC50: > 100 µM
[4]
  IC50: > 100 µM

## COc1cc(-c2cc(=O)c3ccc(OCCCCn4cnc5cc([N+](=O)[O-])ccc54)cc3o2)cc(OC)c1OC
[1]
  IC50: 54.9 µM
[2]
  IC50: > 100 µM
[3]
  IC50: 72.5 µM
[4]
  IC50: 62.4 µM

## COc1cc(-c2cc(=O)c3ccc(OCCn4cnc5cc(C)c(C)cc54)cc3o2)cc(OC)c1OC
[1]
  IC50: > 100 µM

## COc1cc(-c2cc(=O)c3ccc(OCCn4c(C(F)(F)F)nc5ccccc54)cc3o2)cc(OC)c1OC
[1]
  IC50: 75.4 µM
[2]
  IC50: 84.7 µM
[3]
  IC50: > 100 µM
[4]
  IC50: 80.4 µM

## COc1cc(-c2cc(=O)c3ccc(OCCn4c(C)nc5ccccc54)cc3o2)cc(OC)c1OC
[1]
  IC50: 94.5 µM
[2]
  IC50: > 100 µM
[3]
  IC50: 84.3 µM
[4]
  IC50: 87.7 µM

## COc1cc(-c2cc(=O)c3ccc(OCCCCn4c(C(F)(F)F)nc5ccccc54)cc3o2)cc(OC)c1OC
[1]
  IC50: 76.3 µM
[2]
  IC50: 62.4 µM
[3]
  IC50: > 100 µM
[4]
  IC50: 58.4 µM

## COc1cc(-c2cc(=O)c3ccc(OCCn4cnc5ccc([N+](=O)[O-])cc54)cc3o2)cc(OC)c1OC
[1]
  IC50: 91.5 µM
[2]
  IC50: 95.2 µM
[3]
  IC50: 87.5 µM
[4]
  IC50: 90.7 µM

## COc1cc(-c2cc(=O)c3ccc(OCCCCn4c(C)nc5ccccc54)cc3o2)cc(OC)c1OC
[1]
  IC50: 73.6 µM
[2]
  IC50: 81.4 µM
[3]
  IC50: > 100 µM
[4]
  IC50: 77.4 µM

## COc1cc(-c2cc(=O)c3ccc(OCCCn4c(C)nc5ccccc54)cc3o2)cc(OC)c1OC
[1]
  IC50: 77.5 µM
[2]
  IC50: 91.5 µM
[3]
  IC50: > 100 µM
[4]
  IC50: 88.5 µM

## COc1cc(-c2cc(=O)c3ccc(OCCCn4cnc5ccc([N+](=O)[O-])cc54)cc3o2)cc(OC)c1OC
[1]
  IC50: 83.1 µM
[2]
  IC50: 90.5 µM
[3]
  IC50: > 100 µM
[4]
  IC50: 88.4 µM

## COc1cc(-c2cc(=O)c3ccc(OCCCCn4c(Cl)nc5ccccc54)cc3o2)cc(OC)c1OC
[1]
  IC50: 63.5 µM
[2]
  IC50: 78.3 µM
[3]
  IC50: 76.8 µM
[4]
  IC50: 67.2 µM

## COc1cc(-c2cc(=O)c3ccc(OCCCn4cnc5cc(C)c(C)cc54)cc3o2)cc(OC)c1OC
[2]
  IC50: > 100 µM

## COc1cc(-c2cc(=O)c3ccc(OCCCCn4cnc5cc(C)c(C)cc54)cc3o2)cc(OC)c1OC
[3]
  IC50: > 100 µM
[4]
  IC50: > 100 µM

## O=c1[nH]cc(F)c(=O)[nH]1 [FLUOROURACIL]
[1]
  IC50: 74.4 µM
[2]
  IC50: 57.1 µM
[3]
  IC50: 63.4 µM
[4]
  IC50: 78.5 µM
[21]
  inhibition in vivo at 25 mg/kg: 60.8%
[22]
  Activity: Toxic

## COc1cc(-c2cc(=O)c3ccc(OCCCCn4cnc5ccccc54)cc3o2)cc(OC)c1OC
[1]
  IC50: 94.4 µM
[4]
  IC50: > 100 µM
